What was measured:
[1] = biological target: T1, Orexin/Hypocretin receptor type 1 (Homo sapiens, UniProt O43613); experiment: Displacement of [3H](S)-N-(biphenyl-2-yl)-1-(2-(1-methyl-1H-benzo[d]imidazol-2-ylthio)acetyl)pyrrolidine-2-carboxamide from human OX1R expressed in CHO cells after 3 hrs by scintillation counting; type: cell-based
T1 sequence (O43613 whole entry): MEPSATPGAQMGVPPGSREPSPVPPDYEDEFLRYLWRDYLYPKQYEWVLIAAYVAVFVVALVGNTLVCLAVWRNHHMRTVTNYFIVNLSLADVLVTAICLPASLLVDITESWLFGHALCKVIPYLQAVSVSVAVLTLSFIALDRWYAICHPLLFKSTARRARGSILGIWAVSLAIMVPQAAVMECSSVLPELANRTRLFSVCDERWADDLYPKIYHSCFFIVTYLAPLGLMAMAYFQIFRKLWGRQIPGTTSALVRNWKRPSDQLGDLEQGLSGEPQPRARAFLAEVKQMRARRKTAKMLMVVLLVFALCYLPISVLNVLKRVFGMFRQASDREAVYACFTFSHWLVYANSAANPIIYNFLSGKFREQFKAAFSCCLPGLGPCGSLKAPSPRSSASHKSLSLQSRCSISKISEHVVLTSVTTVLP

[2] = biological target: T1, Orexin/Hypocretin receptor type 1; experiment: Displacement of [3H]N-cyclobutyl-5-methyl-N-(2-(1-methyl-1H-benzo[d]imidazol-2-ylthio)ethyl)-2-(2H-1,2,3-triazol-2-yl)benzamide from human OX1R expressed in CHO cells after 20 hrs by scintillation counting; type: cell-based
[3] = biological target: T2, Orexin receptor type 2 (Homo sapiens, UniProt O43614); experiment: Displacement of [3H](S)-N-(2-(1H-pyrrol-1-yl)phenyl)-1-(2-(1-methyl-1H-benzo[d]imidazol-2-ylthio)acetyl)pyrrolidine-2-carboxamide from human OX2R expressed in CHO cells after 3 hrs by scintillation counting; type: cell-based
T2 sequence (O43614 whole entry): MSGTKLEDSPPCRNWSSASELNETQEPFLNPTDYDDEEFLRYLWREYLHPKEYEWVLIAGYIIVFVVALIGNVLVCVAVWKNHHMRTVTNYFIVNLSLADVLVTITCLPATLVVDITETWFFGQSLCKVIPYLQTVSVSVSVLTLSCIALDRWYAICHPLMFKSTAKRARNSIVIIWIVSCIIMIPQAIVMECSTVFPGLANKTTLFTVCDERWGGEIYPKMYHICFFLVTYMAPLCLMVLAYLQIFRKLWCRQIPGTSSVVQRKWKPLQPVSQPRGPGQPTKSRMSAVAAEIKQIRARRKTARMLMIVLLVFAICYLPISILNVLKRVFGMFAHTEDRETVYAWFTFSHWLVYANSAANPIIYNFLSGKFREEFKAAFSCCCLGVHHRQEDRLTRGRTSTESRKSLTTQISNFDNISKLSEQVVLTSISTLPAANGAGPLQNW

[4] = biological target: T1, Orexin/Hypocretin receptor type 1; experiment: Antagonist activity at human OX1R expressed in CHO cells assessed as inhibition of orexin-A-induced intracellular calcium mobilization after 5 mins by FLIPR assay; type: functional, cell-based
[5] = biological target: T2, Orexin receptor type 2; experiment: Antagonist activity at human OX2R expressed in CHO cells assessed as inhibition of orexin-A-induced intracellular calcium mobilization after 5 mins by FLIPR assay; type: functional, cell-based
[6] = Clearance in dog at 0.5 mg/kg, iv; type: ADME, organism-based, Canis lupus familiaris; design: dose 0.5 mg/kg, route intravenous; settings: in vivo
Summary of the method: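 Dogs received an IV dose with DMSO as vehicle (n = 3). Clearance was derived from plasma pharmacokinetics.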

[7] = system: Liver microsomes; experiment: Idiosyncratic toxicity in human liver microsomes assessed GSH-derived reactive electrophilic adduct formation at 10 uM after 60 mins by UPLC/HRMS analysis relative to labetalol; design: species or system Microsome; settings: 1 h
Summary of the method: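 Pooled human liver microsomes (1 mg/mL protein) were incubated 60 min at 37 °C in 100 mM potassium phosphate pH 7.4. The mix held 10 μM compound, 1 mM MgCl2, 1 mM EDTA, 5 mM GSH and 1 mM NADPH. After quenching, GSH adducts were detected by UPLC/HRMS. Summed adduct peak areas were divided by the labetalol internal-standard area.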

[8] = Oral bioavailability in dog at 3 mg/kg; type: ADME, organism-based, Canis lupus familiaris; settings: in vivo

Ki [1]	Ki [2]	Ki [3]	IC50 [4]	IC50 [5]	clearance [6]	bioavailability [8]	Compound	Ratio [7]
6.2 nM	6.2 nM	0.47 nM	26 nM	18 nM	6.4 mL/min/kg	–	C[C@@H]1CCN(c2ncc3ccccc3n2)CCN1C(=O)c1ccccc1-n1nccn1	–
1.8 nM	1.8 nM	0.25 nM	28 nM	32 nM	4.9 mL/min/kg	15%	C[C@@H]1CCN(c2cnc3cc(F)c(F)cc3n2)CCN1C(=O)c1ccccc1-n1nccn1	3.7
0.39 nM	0.39 nM	0.36 nM	30 nM	30 nM	6 mL/min/kg	< 5%	Cc1ccc(-n2nccn2)c(C(=O)N2CCN(c3ncc4ccccc4n3)CC[C@H]2C)c1	–

Compound	Ki [1]	Ki [2]	Ki [3]	IC50 [4]	IC50 [5]	clearance [6]	bioavailability [8]	Ratio [7]
Cc1ccc(-n2nccn2)c(C(=O)N2CCN(c3nc4ccccc4o3)CC[C@H]2C)c1	4.1 nM	4.1 nM	3.2 nM	24 nM	57 nM	2.4 mL/min/kg	–	–

From ChEMBL document CHEMBL1155457, “Discovery of the dual orexin receptor antagonist [(7R)-4-(5-chloro-1,3-benzoxazol-2-yl)-7-methyl-1,4-diazepan-1-yl][5-methyl-2-(2H-1,2,3-triazol-2-yl)phenyl]methanone (MK-4305) for the treatment of insomnia” (J Med Chem, 2010)
